Measured values published in ChEMBL document CHEMBL1141250, “Isolation, structure, and coccidiostat activity of coccidiostatin A” (J Nat Prod, 2007).
Values belong to the compound of their own block, whether it stands above or below them. The source made the active and inactive calls. The rule behind the calls is not given here.

Tests used:
Besnoitia jellisoni = assay: Antiprotozoal activity against Besnoitia jellisoni trophozoites in HFF cells assessed as intactness of cell monolayer after 4 days by Ex-Bes assay; assay type: functional; details: 96 h, read-out: ED50 (the source's name)
Summary of the method: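 Whole-cell in vitro Ex-Bes (extended Besnoitia) assay: B. jellisoni trachyzoites treated with test compounds. ED50 is the concentration giving 50% reduction of trachyzoites relative to an untreated control, read visually. Value is the average of two experiments run in duplicate.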

Eimeria tenella [1] = assay: Anticococcidal activity against Eimeria tenella infected chick at 416 ppm, po; assay type: functional, organism-based
Summary of the method: (§1)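 In vivo test in the minibird assay for coccidiosis (MAC) using Eimeria-infected chickens. Compounds were tested as purified material. Activity in this assay guided fractionation of the fungal extract.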

Eimeria acervulina [2] = assay: Anticococcidal activity against Eimeria acervulina infected chick at 416 ppm, po; assay type: functional, organism-based; summary of the method: as §1
Eimeria mitis [3] = assay: Anticococcidal activity against Eimeria mitis infected chick at 416 ppm, po; assay type: functional, organism-based; summary of the method: as §1
Eimeria maxima [4] = assay: Anticococcidal activity against Eimeria maxima infected chick at 416 ppm, po; assay type: functional, organism-based; summary of the method: as §1
Eimeria praecox [5] = assay: Anticococcidal activity against Eimeria praecox infected chick at 416 ppm, po; assay type: functional; summary of the method: as §1
Eimeria tenella [6] = assay: Anticococcidal activity against Eimeria tenella infected chick at 28 mg/kg, ip; assay type: functional, organism-based; parameters: dose 28 mg/kg; summary of the method: as §1
Eimeria acervulina [7] = assay: Anticococcidal activity against Eimeria acervulina infected chick at 28 mg/kg, ip; assay type: functional, organism-based; parameters: dose 28 mg/kg; summary of the method: as §1
Eimeria mitis [8] = assay: Anticococcidal activity against Eimeria mitis infected chick at 28 mg/kg, ip; assay type: functional, organism-based; parameters: dose 28 mg/kg; summary of the method: as §1
Eimeria maxima [9] = assay: Anticococcidal activity against Eimeria maxima infected chick at 28 mg/kg, ip; assay type: functional, organism-based; parameters: dose 28 mg/kg; summary of the method: as §1
Eimeria praecox [10] = assay: Anticococcidal activity against Eimeria praecox infected chick at 28 mg/kg, ip; assay type: functional, organism-based; parameters: dose 28 mg/kg; summary of the method: as §1
Eimeria tenella [11] = assay: Anticococcidal activity against Eimeria tenella infected chick assessed as reduction of oocyst at 150 ppm after 48 hrs relative to control; assay type: functional; parameters: scale not given: the % may be the effect or the level left; summary of the method: as §1
Eimeria acervulina [12] = assay: Anticococcidal activity against Eimeria acervulina infected chick assessed as reduction of oocyst at 150 ppm after 48 hrs relative to control; assay type: functional; parameters: scale not given: the % may be the effect or the level left; summary of the method: as §1
Eimeria acervulina [13] = assay: Anticococcidal activity against Eimeria acervulina infected chick assessed as reduction of oocyst at 75 ppm after 48 hrs relative to control; assay type: functional; parameters: scale not given: the % may be the effect or the level left; summary of the method: as §1
Eimeria mitis [14] = assay: Anticococcidal activity against Eimeria mitis infected chick assessed as reduction of oocyst at 150 ppm after 48 hrs relative to control; assay type: functional; parameters: scale not given: the % may be the effect or the level left; summary of the method: as §1
Eimeria maxima [15] = assay: Anticococcidal activity against Eimeria maxima infected chick assessed as reduction of oocyst at 75 ppm after 48 hrs relative to control; assay type: functional, organism-based; summary of the method: as §1
Eimeria praecox [16] = assay: Anticococcidal activity against Eimeria praecox infected chick assessed as reduction of oocyst at 75 ppm after 48 hrs relative to control; assay type: functional; summary of the method: as §1
HFF [17] = assay: Cytotoxicity against human HFF cells at 500 ppm by Ex-Bes assay; assay type: cell-based
Eimeria maxima [18] = assay: Anticococcidal activity against Eimeria maxima infected chick assessed as reduction of oocyst at 150 ppm after 48 hrs relative to control; assay type: functional, organism-based; summary of the method: as §1
Eimeria praecox [19] = assay: Anticococcidal activity against Eimeria praecox infected chick assessed as reduction of oocyst at 150 ppm after 48 hrs relative to control; assay type: functional; summary of the method: as §1
Eimeria tenella [20] = assay: Anticococcidal activity against Eimeria tenella infected chick at 75 to 150 ppm; assay type: functional, organism-based; summary of the method: as §1
Eimeria acervulina [21] = assay: Anticococcidal activity against Eimeria acervulina infected chick at 75 to 150 ppm; assay type: functional, organism-based; summary of the method: as §1
Eimeria mitis [22] = assay: Anticococcidal activity against Eimeria mitis infected chick at 75 to 150 ppm; assay type: functional, organism-based; summary of the method: as §1
Eimeria maxima [23] = assay: Anticococcidal activity against Eimeria maxima infected chick at 75 to 150 ppm; assay type: functional, organism-based; summary of the method: as §1
Eimeria praecox [24] = assay: Anticococcidal activity against Eimeria praecox infected chick at 75 to 150 ppm; assay type: functional; summary of the method: as §1
HFF [25] = assay: Cytotoxicity against human HFF cells at 1 ug/ml by Ex-Bes assay; assay type: cell-based
HFF [26] = assay: Cytotoxicity against human HFF cells at =< 0.125 ug/ml by Ex-Bes assay; assay type: cell-based

EC50 (Besnoitia jellisoni): 1390 nM
Compound: CC(=C/C(C)=C\[C@]1(C)O[C@@H](C)[C@]2(C)O[C@@H]21)/C=C(C)\C=C(C)/C=C(\C)[C@@H]1OC(=O)C(C)(C)C(=O)[C@H]1C [EMECORRGATIN A]
Activity (Eimeria tenella [1]): inactive
Activity (Eimeria acervulina [2]): inactive
Activity (Eimeria mitis [3]): inactive
Activity (Eimeria maxima [4]): inactive
Activity (Eimeria praecox [5]): inactive
Activity (Eimeria tenella [6]): inactive
Activity (Eimeria acervulina [7]): inactive
Activity (Eimeria mitis [8]): inactive
Activity (Eimeria maxima [9]): inactive
Activity (Eimeria praecox [10]): inactive

Compound: CC1=C[C@@]2(C)O[C@@H](C)[C@@](C)(O)[C@H]2[C@@H]1/C=C/C=C/C=C/C=C/C1(C)C2OC(=O)C1(C)C(=O)C2C (stereo partly drawn) [COCCIDIOSTATIN A]
Activity (Eimeria tenella [11]): 59%
Activity (Eimeria acervulina [12]): 74%
Activity (Eimeria acervulina [13]): 64%
Activity (Eimeria mitis [14]): 44%
Activity (Eimeria maxima [15]): inactive
Activity (Eimeria praecox [16]): inactive
Activity (HFF [17]): Non-toxic
Activity (Eimeria maxima [18]): inactive
Activity (Eimeria praecox [19]): inactive
Activity (Eimeria tenella [20]): Active
Activity (Eimeria acervulina [21]): Active
Activity (Eimeria mitis [22]): Active
Activity (Eimeria maxima [23]): Active
Activity (Eimeria praecox [24]): Active

Compound: CCC(=O)CCCCC[C@@H]1NC(=O)[C@H]2CCCCN2C(=O)[C@H]([C@@H](C)CC)NC(=O)[C@H](Cc2cn(OC)c3ccccc23)NC1=O [APICIDIN]
EC50 (Besnoitia jellisoni): < 280 nM
Activity (HFF [25]): Toxic
Activity (HFF [26]): Non-toxic
